Among the data in ChEMBL document CHEMBL1154153, “Design, synthesis and antimycobacterial activity of some novel imidazo[1,2-c]pyrimidines” (2009) are MIC values, retold here.

Values after ≈ are worked out from the molar mass of the structure shown.

What all share (format): functional
Experiment [1] relates to Mycobacterium tuberculosis. Briefly: Antimycobacterial activity against Mycobacterium tuberculosis H37Rv after 21 days by serial dilution technique. The conditions noted are these: 504 h. In a few lines: (§1)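 H37Rv kept on L–J medium at 37 °C. Inoculum made by homogenizing growth with glass beads in Tween-albumin Middlebrook 7H9, letting large particles settle, and adjusting the supernatant to 3 ×10⁸ CFU by McFarland standard, with CFU/mL checked by plating. 0.1 mL went onto L–J slants with Gruft supplement holding serially diluted compound. Incubated 37 °C, read at 14, 21, 30 days. MIC was the lowest concentration with clear tubes; triplicate.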

Experiment [2] has as its system Mycobacterium tuberculosis. Nature of the experiment: Antimycobacterial activity against Mycobacterium tuberculosis H37Rv after 14 days by serial dilution technique. The conditions noted are these: 336 h. A digest of the protocol:
as §1

Experiment [3] concerns Mycobacterium tuberculosis. Nature of the experiment: Antimycobacterial activity against Mycobacterium tuberculosis H37Rv after 30 days by serial dilution technique. A digest of the protocol:
as §1

As usually defined, the MIC is the smallest concentration in the dilution series that meets the test's criterion for growth inhibition. A higher MIC goes with weaker potency.

In the case of `CCOC(=O)C1=C(NCc2ccccc2)N=CN2CCN=C12`, the MIC in experiment [1] stood at 20 µg/mL (≈ 67 µM); in experiment [2] it was 20 µg/mL (≈ 67 µM); in experiment [3], 100 µg/mL (≈ 335 µM).
With `CCOC(=O)C1=C(Nc2ccc(Cl)cc2)N=CN2CCN=C12`, the values for the MIC in experiment [1], in experiment [2] and in experiment [3] were 5 µg/mL (≈ 15.7 µM), 5 µg/mL (≈ 15.7 µM) and 20 µg/mL (≈ 62.7 µM), respectively.
Consider `CCOC(=O)C1=C(Nc2ccccc2OC)N=CN2CCN=C12`, for which the minimum inhibitory concentration (MIC) in experiment [1], in experiment [2] and in experiment [3] was > 200 µg/mL in each case.
In the case of `CCOC(=O)C1=C(Nc2ccccc2C)N=C(c2ccccc2)N2CCN=C12`, the minimum inhibitory concentration (MIC) in experiment [1] is 100 µg/mL (≈ 267 µM); in experiment [2] it was 100 µg/mL (≈ 267 µM); in experiment [3], > 200 µg/mL.
In the case of `CCOC(=O)C1=C(Nc2cccc(Cl)c2)N=CN2CCN=C12`, the minimal inhibitory concentration (MIC) in experiment [1], in experiment [2] and in experiment [3] was > 200 µg/mL throughout.
In the case of `CCOC(=O)C1=C(Nc2ccc(C)cc2)N=CN2CCN=C12`, the minimum inhibitory concentration (MIC) turned out to be 5 µg/mL (≈ 16.8 µM) in experiment [1], 5 µg/mL (≈ 16.8 µM) in experiment [2] and 50 µg/mL (≈ 168 µM) in experiment [3].
For the molecule `CCOC(=O)C1=C(Nc2ccc(Br)cc2)N=C(c2ccccc2)N2CCN=C12`, the minimum inhibitory concentration (MIC) in experiment [1] was 100 µg/mL (≈ 228 µM); in experiment [2] it was 100 µg/mL (≈ 228 µM); in experiment [3] it was > 200 µg/mL.
Turning to `CCOC(=O)C1=C(Nc2ccccc2)N=C(c2ccccc2)N2CCN=C12`, the minimum inhibitory concentration (MIC) is 50 µg/mL (≈ 139 µM) in experiment [1], 50 µg/mL (≈ 139 µM) in experiment [2] and 100 µg/mL (≈ 277 µM) in experiment [3].
Take `CCOC(=O)C1=C(Nc2ccc(C)cc2)N=C(c2ccccc2)N2CCN=C12`: the minimal inhibitory concentration (MIC) in experiment [1] is 100 µg/mL (≈ 267 µM); in experiment [2], 100 µg/mL (≈ 267 µM); in experiment [3] it was > 200 µg/mL.
As to `CCOC(=O)C1=C(Nc2cccc(C)c2)N=CN2CCN=C12`, the MIC in experiment [1], in experiment [2] and in experiment [3] was > 200 µg/mL throughout.
As for `CCOC(=O)C1=C(Nc2ccc(OC)cc2)N=CN2CCN=C12`, the minimal inhibitory concentration (MIC) in experiment [1] is 2 µg/mL (≈ 6.36 µM); in experiment [2], 2 µg/mL (≈ 6.36 µM); in experiment [3], 20 µg/mL (≈ 63.6 µM).
On to `CCOC(=O)C1=C(NCc2ccccc2)N=C(c2ccccc2)N2CCN=C12`, for which the MIC in experiment [1], in experiment [2] and in experiment [3] was > 200 µg/mL in each case.
Take `CCOC(=O)C1=C(Nc2ccccc2Cl)N=CN2CCN=C12`: the MIC in experiment [1], in experiment [2] and in experiment [3] was > 200 µg/mL in each case.
As to `CCOC(=O)C1=C(Nc2ccccc2F)N=CN2CCN=C12`, the MIC in experiment [1] is 5 µg/mL (≈ 16.5 µM); in experiment [2], 5 µg/mL (≈ 16.5 µM); in experiment [3], 50 µg/mL (≈ 165 µM).
Turning to `CCOC(=O)C1=C(NC)N=C(c2ccccc2)N2CCN=C12`, the MIC in experiment [1], in experiment [2] and in experiment [3] was > 200 µg/mL each time.
As to `CCOC(=O)C1=C(Nc2ccccc2)N=CN2CCN=C12`, the MIC in experiment [1] was 20 µg/mL (≈ 70.3 µM); in experiment [2], 20 µg/mL (≈ 70.3 µM); in experiment [3], 50 µg/mL (≈ 176 µM).
`CCOC(=O)C1=C(Nc2ccc(Cl)cc2)N=C(c2ccccc2)N2CCN=C12`: the MIC in experiment [1] was found to be 20 µg/mL (≈ 50.7 µM); in experiment [2], 20 µg/mL (≈ 50.7 µM); in experiment [3], 50 µg/mL (≈ 127 µM).
For the molecule `CCOC(=O)C1=C(Nc2ccccc2F)N=C(c2ccccc2)N2CCN=C12`, the minimum inhibitory concentration (MIC) in experiment [1], in experiment [2] and in experiment [3] was > 200 µg/mL in each case.
Take `CCOC(=O)C1=C(Nc2ccccc2OC)N=C(c2ccccc2)N2CCN=C12`: the minimal inhibitory concentration (MIC) in experiment [1], in experiment [2] and in experiment [3] was > 200 µg/mL throughout.
As for `CCOC(=O)C1=C(Nc2ccc(Br)cc2)N=CN2CCN=C12`, the figures for the minimum inhibitory concentration (MIC) in experiment [1], in experiment [2] and in experiment [3] were 50 µg/mL (≈ 138 µM), 50 µg/mL (≈ 138 µM) and 100 µg/mL (≈ 275 µM), respectively.
For the molecule `CCOC(=O)C1=C(Nc2ccccc2Cl)N=C(c2ccccc2)N2CCN=C12`, the minimal inhibitory concentration (MIC) in experiment [1], in experiment [2] and in experiment [3] was > 200 µg/mL each time.
As for `CCNC1=C(C(=O)OCC)C2=NCCN2C=N1`, the MIC in experiment [1], in experiment [2] and in experiment [3] was > 200 µg/mL in each case.
On to `NCC[C@H](O)C(=O)N[C@@H]1C[C@H](N)[C@@H](O[C@H]2O[C@H](CN)[C@@H](O)[C@H](O)[C@H]2O)[C@H](O)[C@H]1O[C@H]1O[C@H](CO)[C@@H](O)[C@H](N)[C@H]1O` [AMIKACIN], for which the MIC in experiment [1], in experiment [2] and in experiment [3] was 2 µg/mL (≈ 3.42 µM) throughout.
On to `CCOC(=O)C1=C(Nc2cccc(C(F)(F)F)c2)N=CN2CCN=C12`, for which the MIC in experiment [1] was 100 µg/mL (≈ 284 µM); in experiment [2], 100 µg/mL (≈ 284 µM); in experiment [3], > 200 µg/mL.
For `CCOC(=O)C1=C(Nc2ccc(OC)cc2)N=C(c2ccccc2)N2CCN=C12`, the figures for the MIC in experiment [1], in experiment [2] and in experiment [3] were 5 µg/mL (≈ 12.8 µM), 5 µg/mL (≈ 12.8 µM) and 50 µg/mL (≈ 128 µM), respectively.
As to `CCOC(=O)C1=C(Nc2ccc(F)cc2)N=CN2CCN=C12`, the MIC came to 5 µg/mL (≈ 16.5 µM) in experiment [1], 5 µg/mL (≈ 16.5 µM) in experiment [2] and 20 µg/mL (≈ 66.2 µM) in experiment [3].
For the molecule `CCOC(=O)C1=C(Nc2cccc(Cl)c2)N=C(c2ccccc2)N2CCN=C12`, the MIC in experiment [1], in experiment [2] and in experiment [3] was > 200 µg/mL throughout.
Consider `CO[C@H]1/C=C/O[C@@]2(C)Oc3c(C)c(O)c4c(c3C2=O)C2=NC3(CCN(CC(C)C)CC3)NC2=C(NC(=O)/C(C)=C\C=C\[C@H](C)[C@H](O)[C@@H](C)[C@@H](O)[C@@H](C)[C@H](OC(C)=O)[C@@H]1C)C4=O` [RIFABUTIN], for which the MIC in experiment [1], in experiment [2] and in experiment [3] was 0.05 µg/mL (≈ 0.059 µM) in each case.
For the molecule `CCOC(=O)C1=C(NC)N=CN2CCN=C12`, the minimal inhibitory concentration (MIC) in experiment [1], in experiment [2] and in experiment [3] was > 200 µg/mL each time.
For the molecule `CCOC(=O)C1=C(Nc2ccc(F)cc2)N=C(c2ccccc2)N2CCN=C12`, the minimal inhibitory concentration (MIC) in experiment [1] is 5 µg/mL (≈ 13.2 µM); in experiment [2], 5 µg/mL (≈ 13.2 µM); in experiment [3], 20 µg/mL (≈ 52.9 µM).
Take `CCOC(=O)C1=C(Nc2ccccc2C)N=CN2CCN=C12`: the MIC in experiment [1], in experiment [2] and in experiment [3] was > 200 µg/mL throughout.
For `CCNC1=C(C(=O)OCC)C2=NCCN2C(c2ccccc2)=N1`, the MIC in experiment [1], in experiment [2] and in experiment [3] was > 200 µg/mL throughout.
